Experimental data: ChEMBL document CHEMBL4613313, “Multiple in Vitro Inhibition of HIV-1 Proteins by 2,6-Dipeptidyl-anthraquinone Conjugates Targeting the PBS RNA” (ACS Med Chem Lett, 2020)
Activity calls are given as the source filed them. The rule behind the calls is not given here.

Legend:
PBS RNA [1] = experiment: Binding affinity to HIV1 (+)/(-) PBS RNA sequence assessed as inhibition of HIV-1 Tat (48 to 57 residues) mediated (+)/(-)PBS RNA annealing preincubated with (+)/(-)PBS RNA for 15 mins followed by peptide addition and measured after 10 mins by RAMPA assay; type: nucleic-acid assay, Human immunodeficiency virus 1
Outline: (§1)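 Each folded PBS RNA strand (1 μM) was preincubated with compound for 15 min at room temperature. The two strands were then mixed with annealer: NC at 3 μM for line 4, Tat(48–57) […]. Annealing ran 10 min at room temperature and products were resolved by gel. The annealer-induced duplex band was quantified to derive IC50, reported as mean ± SEM of triplicate experiments.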

PBS RNA [2] = experiment: Binding affinity to HIV1 (+)PBS/(-)PBS RNA sequence assessed as inhibition of recombinant full-length HIV-1 nucleocapsid protein-mediated (+)/(-)PBS RNA annealing preincubated with (+)/(-)PBS RNA for 15 mins followed by NC addition and measured after 10 mins by RAMPA assay; type: nucleic-acid assay, Human immunodeficiency virus 1; outline: as §1
PBS RNA [3] = experiment: Binding affinity to HIV1 (+)PBS RNA assessed as compound-RNA complex formation at stoichiometry ratio of 2:1 incubated for 30 mins measured under non-denaturing conditions by ESI-MS analysis; type: nucleic-acid assay; conditions: Human immunodeficiency virus 1
Outline: (§2)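 ESI-MS binding: compound–RNA mixtures analysed for free and compound-bound RNA species, including 2:1 complexes. Species peak intensities were quantified to give the free versus bound partitioning, and the percentage of bound substrate in each spectrum was used to derive relative binding affinity for each RNA construct.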

PBS RNA [4] = experiment: Binding affinity to HIV1 (-)PBS RNA assessed as compound-RNA complex formation at stoichiometry ratio of 2:1 incubated for 30 mins measured under non-denaturing conditions by ESI-MS analysis; type: nucleic-acid assay; conditions: Human immunodeficiency virus 1; outline: as §2
PBS RNA [5] = experiment: Binding affinity to HIV1 (-)PBS RNA assessed as compound-RNA complex formation at stoichiometry ratio of 1:1 incubated for 30 mins measured under non-denaturing conditions by ESI-MS analysis; type: nucleic-acid assay; conditions: Human immunodeficiency virus 1
Outline: (§3)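 In ESI-MS spectra of compound–RNA mixtures, peaks for free RNA and complexed species were quantified. The percentage of bound substrate in each spectrum gave the relative binding affinity for each RNA construct.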

PBS RNA [6] = experiment: Binding affinity to HIV1 (+)PBS RNA assessed as compound-RNA complex formation at stoichiometry ratio of 1:1 incubated for 30 mins measured under non-denaturing conditions by ESI-MS analysis; type: nucleic-acid assay; conditions: Human immunodeficiency virus 1; outline: as §3
PBS RNA [7] = experiment: Binding affinity to HIV1 (+)PBS RNA at apical loop assessed as compound-RNA complex formation at stoichiometry ratio of 1:1 by MS/MS spectrum analysis; type: nucleic-acid assay; conditions: Human immunodeficiency virus 1

Compound: NCCCCC(N)C(=O)NCC(=O)Nc1ccc2c(c1)C(=O)c1ccc(NC(=O)CNC(=O)C(N)CCCCN)cc1C2=O (stereo unspecified)
- IC50 (PBS RNA [1]): 18 µM
- IC50 (PBS RNA [2]): 23 µM
- Activity (PBS RNA [3]): Active
- Activity (PBS RNA [4]): Active

Compound: NCCCC(N)C(=O)NCCC(=O)Nc1ccc2c(c1)C(=O)c1ccc(NC(=O)CCNC(=O)C(N)CCCN)cc1C2=O (stereo unspecified)
- IC50 (PBS RNA [1]): 20 µM
- IC50 (PBS RNA [2]): 20 µM
- Activity (PBS RNA [3]): Active
- Activity (PBS RNA [4]): Active

Compound: C[C@H](NC(=O)C(N)CN)C(=O)Nc1ccc2c(c1)C(=O)c1ccc(NC(=O)[C@H](C)NC(=O)C(N)CN)cc1C2=O (stereo partly specified)
- IC50 (PBS RNA [1]): 45 µM
- IC50 (PBS RNA [2]): 54 µM
- Activity (PBS RNA [5]): Active
- Activity (PBS RNA [6]): Active

Compound: C[C@H](NC(=O)C(N)CCCN)C(=O)Nc1ccc2c(c1)C(=O)c1ccc(NC(=O)[C@H](C)NC(=O)C(N)CCCN)cc1C2=O (stereo partly specified)
- IC50 (PBS RNA [1]): 16 µM
- IC50 (PBS RNA [2]): 21 µM
- Activity (PBS RNA [5]): Active
- Activity (PBS RNA [6]): Active

Compound: NCCC(N)C(=O)NCCC(=O)Nc1ccc2c(c1)C(=O)c1ccc(NC(=O)CCNC(=O)C(N)CCN)cc1C2=O (stereo unspecified)
- IC50 (PBS RNA [1]): 24 µM
- IC50 (PBS RNA [2]): 30 µM
- Activity (PBS RNA [5]): Active
- Activity (PBS RNA [6]): Active

Compound: C[C@H](NC(=O)C(N)CCN)C(=O)Nc1ccc2c(c1)C(=O)c1ccc(NC(=O)[C@H](C)NC(=O)C(N)CCN)cc1C2=O (stereo partly specified)
- IC50 (PBS RNA [1]): > 100 µM
- IC50 (PBS RNA [2]): 88 µM
- Activity (PBS RNA [5]): Active
- Activity (PBS RNA [6]): Active

Compound: NCCCCC(N)C(=O)NCCC(=O)Nc1ccc2c(c1)C(=O)c1ccc(NC(=O)CCNC(=O)C(N)CCCCN)cc1C2=O (stereo unspecified)
- IC50 (PBS RNA [1]): > 100 µM
- IC50 (PBS RNA [2]): 85 µM

Compound: C[C@H](NC1(N)CCNCC1)C(=O)Nc1ccc2c(c1)C(=O)c1ccc(NC(=O)[C@H](C)NC3(N)CCNCC3)cc1C2=O
- IC50 (PBS RNA [1]): > 200 µM
- IC50 (PBS RNA [2]): > 200 µM
- Activity (PBS RNA [5]): Active
- Activity (PBS RNA [6]): Active

Compound: C[C@@H](NC(=O)C(N)CCCCN)C(=O)Nc1ccc2c(c1)C(=O)c1ccc(NC(=O)[C@@H](C)NC(=O)C(N)CCCCN)cc1C2=O (stereo partly specified)
- IC50 (PBS RNA [1]): 48 µM
- IC50 (PBS RNA [2]): 54 µM
- Activity (PBS RNA [5]): Active
- Activity (PBS RNA [6]): Active

Compound: NCCCC(N)C(=O)NCC(=O)Nc1ccc2c(c1)C(=O)c1ccc(NC(=O)CNC(=O)C(N)CCCN)cc1C2=O (stereo unspecified)
- IC50 (PBS RNA [1]): 34 µM
- IC50 (PBS RNA [2]): 30 µM
- Activity (PBS RNA [5]): Active
- Activity (PBS RNA [6]): Active

Compound: C[C@H](NC(=O)C(N)CCCCN)C(=O)Nc1ccc2c(c1)C(=O)c1ccc(NC(=O)[C@H](C)NC(=O)C(N)CCCCN)cc1C2=O (stereo partly specified)
- IC50 (PBS RNA [1]): 15 µM
- IC50 (PBS RNA [2]): 12 µM
- Activity (PBS RNA [7]): Active
- Activity (PBS RNA [3]): Active
- Activity (PBS RNA [4]): Active

Compound: C[C@@H](NC1CCNCC1)C(=O)Nc1ccc2c(c1)C(=O)c1ccc(NC(=O)[C@@H](C)NC3CCNCC3)cc1C2=O
- IC50 (PBS RNA [1]): > 200 µM
- IC50 (PBS RNA [2]): > 200 µM
- Activity (PBS RNA [5]): Active
- Activity (PBS RNA [6]): Active

Compound: C[C@@H](NC(=O)C(N)CCCN)C(=O)Nc1ccc2c(c1)C(=O)c1ccc(NC(=O)[C@@H](C)NC(=O)C(N)CCCN)cc1C2=O (stereo partly specified)
- IC50 (PBS RNA [1]): 54 µM
- IC50 (PBS RNA [2]): 55 µM
- Activity (PBS RNA [5]): Active
- Activity (PBS RNA [6]): Active
